Measurements reported in ChEMBL document CHEMBL2086232, “Exploration of the SAR of anti-invasive chalcones: synthesis and biological evaluation of conformationally restricted analogues” (Bioorg Med Chem, 2012).
Calls of active or inactive are those of the source. The rule behind the calls is not given here.

What was measured:
MCF7/6 [1] = experiment: Antiinvasive activity against human MCF7/6 cells assessed as inhibition of cell invasion across chick precultured heart fragments at 10 umol/L after 8 days by chick heart invasion assay; type: functional, cell-based
Summary of the method: (§1)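 Heart fragments from 9-day-old chick embryos were precultured, then confronted with aggregates of invasive human MCF-7/6 mammary carcinoma cells with test compound present. Replicate cultures were graded at each concentration.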

MCF7/6 [2] = experiment: Antiinvasive activity against human MCF7/6 cells assessed as inhibition of cell invasion across chick precultured heart fragments at 1 umol/L after 8 days by chick heart invasion assay; type: functional, cell-based; summary of the method: as §1
MCF7/6 [3] = experiment: Antiinvasive activity against human MCF7/6 cells assessed as inhibition of cell invasion across chick precultured heart fragments at 0.1 umol/L after 8 days by chick heart invasion assay; type: functional, cell-based; summary of the method: as §1
[4] = Cytotoxicity against human MCF7/6 cells at 100 umol/L after 8 days by histological analysis; type: cell-based; conditions: mcf7/6, 192 h, 100 µM
Summary of the method: (§2)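 Chick heart confronting cultures (9-day-old embryo precultured heart fragments plus MCF-7/6 aggregates, compound present) were examined on 7-µm histological sections. Replicate cultures were graded per concentration.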

MCF7/6 [5] = experiment: Antiinvasive activity against human MCF7/6 cells assessed as inhibition of cell invasion across chick precultured heart fragments at 100 umol/L after 8 days by chick heart invasion assay; type: functional, cell-based; summary of the method: as §1
[6] = Toxicity against chick precultured heart fragments at 10 umol/L after 8 days by histological analysis; type: tissue-based, Gallus gallus; conditions: chicken, 192 h, 10 µM
[7] = Cytotoxicity against human MCF7/6 cells at 10 umol/L after 8 days by histological analysis; type: cell-based; conditions: mcf7/6, 192 h, 10 µM; summary of the method: as §2

| Compound | Activity (MCF7/6 [1]) | Activity (MCF7/6 [2]) | Activity (MCF7/6 [3]) | Activity [4] | Activity (MCF7/6 [5]) | Activity [6] | Activity [7] |
| --- | --- | --- | --- | --- | --- | --- | --- |
| COc1cc(-c2cc(-c3ccc(F)cc3)on2)cc(OC)c1OC | Active | inactive | inactive | Toxic | Active |  |  |
| COc1cc(C(=O)Cc2ccc(F)cc2)cc(OC)c1OC | inactive | inactive | inactive | Toxic | Active |  |  |
| COc1ccc(-c2cc(-c3ccc(Cl)cc3)on2)cc1 | inactive | inactive |  |  |  |  |  |
| COc1cc(-c2oncc2-c2ccc(F)cc2)cc(OC)c1OC | Active | Active | inactive | Toxic |  | Toxic | Toxic |
| COc1ccc(C2=NOC(c3ccc(Cl)cc3)C2)cc1 (stereo not given) |  | inactive |  |  | inactive |  |  |
